Experimental data from ChEMBL document CHEMBL5380865, “Linearization of the Brevicidine and Laterocidine Lipopeptides Yields Analogues That Retain Full Antibacterial Activity” (J Med Chem, 2023).
≈ marks a conversion by molar mass, not a printed value. *1 amine or outer side, *2 acyl side, *3 side chain or, on linkers, in order; H or OH if unused. Where a SMILES comes first, the peptide text is derived from it. [ ]: non-standard residue; d: D form. The star is where a group is joined. ξ: configuration not given here. X1 = C[C@@H](N=[N+]=[N-])[C@H](N[*:1])C(=O)[*:2]; Octanoyl(7-Me) = CC(C)CCCCCC(=O)*; Hexanoyl(4ξ-Me) = CCC(C)CCC(=O)*; dOrn = NCCC[C@@H](N)C(=O)O; Orn = NCCC[C@H](N)C(=O)O

Tests used:
[1] = tested on: Escherichia coli; assay: Antibacterial activity Escherichia coli ATCC 25922 assessed as inhibition of visible bacterial growth incubated for 18 hrs by microbroth dilution assay; assay type: functional
How it was run: (§1)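 CLSI broth microdilution. Strains streaked from glycerol stocks onto blood agar (16 h, 37 °C); single colonies grown in TSB at 37 °C, 220 rpm, to OD600 about 0.5. Diluted in MHB to 2 × 10^5 CFU/mL and mixed 1:1 with compounds serially diluted in MHB from DMSO stocks (colistin from water stocks), polypropylene plates. Sealed, 18 h at 37 °C, 600 rpm. MIC taken as lowest concentration preventing visible growth, three technical replicates.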

[2] = tested on: Acinetobacter baumannii; assay: Antibacterial activity Acinetobacter baumannii ATCC 17961 assessed as inhibition of visible bacterial growth incubated for 18 hrs by microbroth dilution assay; assay type: functional; how it was run: as §1
[3] = Hemolytic activity in sheep red blood cell assessed as hemolysis at 1 to 128 ug/ml incubated for 1 hrs relative to control; assay type: toxicity, cell-based, Ovis aries, Erythrocyte; conditions: sheep red blood cells (erythrocytes), at 1 to 128 µg/mL, dose 1-128 µg/ml, read-out: Activity
How it was run: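 Defibrinated sheep erythrocytes washed five times in PBS with 0.002% Tween20 and normalized so the Triton control reads 2.5–3.0 at 415 nm. Mixed 1:1 with compound serial dilutions (128–1 μg/mL) and incubated 1 h at 37 °C, 500 rpm. Supernatant A415 is background-corrected with buffer and expressed as percent of 0.1% Triton X-100 (final). Run in triplicate.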

[4] = tested on: Staphylococcus aureus; assay: Antibacterial activity Staphylococcus aureus USA300 assessed as inhibition of visible bacterial growth incubated for 18 hrs by microbroth dilution assay; assay type: functional; how it was run: as §1
[5] = tested on: Klebsiella pneumoniae; assay: Antibacterial activity Klebsiella pneumoniae ATCC 13883 assessed as inhibition of visible bacterial growth incubated for 18 hrs by microbroth dilution assay; assay type: functional; how it was run: as §1
[6] = tested on: Escherichia coli; assay: Antibacterial activity Escherichia coli MCR-1 assessed as inhibition of visible bacterial growth incubated for 18 hrs by microbroth dilution assay; assay type: functional
How it was run: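 Colistin-resistant E. coli 25922 carrying MCR-1, grown from glycerol stock in kanamycin-supplemented TSB for 16 h at 37 °C, 220 rpm. Diluted 100-fold in kanamycin-supplemented TSB and grown to OD600 about 0.5, then diluted in MHB to 2 × 10^5 CFU/mL. Combined 1:1 with MHB serial dilutions of compounds. Sealed, 18 h at 37 °C, 600 rpm; lowest concentration without visible growth, triplicate technical replicates.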

[7] = tested on: Pseudomonas aeruginosa; assay: Antibacterial activity Pseudomonas aeruginosa PAO1 assessed as inhibition of visible bacterial growth incubated for 18 hrs by microbroth dilution assay; assay type: functional
How it was run: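 CLSI broth microdilution. Colonies from blood agar (16 h, 37 °C) grown in TSB at 37 °C, 220 rpm, to OD600 about 0.5, then diluted in MHB to 2 × 10^5 CFU/mL. Added to DMSO-stock compounds serially diluted in MHB in polypropylene plates. Sealed, 18 h at 37 °C, 600 rpm. MIC = lowest concentration with no visible growth; three technical replicates.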

Structure (SMILES) | MIC [1] | MIC [2] | hemolysis at 1 h [3] | MIC [4] | MIC [5] | MIC [6] | MIC [7]
CC[C@H](C)[C@H](NC(=O)[C@@H](NC(=O)[C@H](Cc1c[nH]c2ccccc12)NC(=O)[C@@H](CCCN)NC(=O)CNC(=O)[C@H](CCCN)NC(=O)[C@@H](CCCN)NC(=O)[C@@H](Cc1c[nH]c2ccccc12)NC(=O)[C@@H](Cc1ccc(O)cc1)NC(=O)[C@@H](CO)NC(=O)CCCCCC(C)C)[C@@H](C)N=[N+]=[N-])C(=O)N[C@@H](CC(N)=O)C(=O)NCC(=O)NCC(N)=O ({Octanoyl(7-Me)}-[dS][dY][dW][dOrn][Orn]G[dOrn]W[X1]INGG-NH2) | 4 µg/mL (≈ 2.43 µM) | 2 µg/mL (≈ 1.21 µM) | < 0.1% | > 32 µg/mL | 4 µg/mL (≈ 2.43 µM) | 4 µg/mL (≈ 2.43 µM) | 4 µg/mL (≈ 2.43 µM)
CCC(C)CCC(=O)N[C@H](CC(N)=O)C(=O)N[C@H](Cc1ccc(O)cc1)C(=O)N[C@H](Cc1c[nH]c2ccccc12)C(=O)N[C@H](CCCN)C(=O)N[C@@H](CCCN)C(=O)NCC(=O)N[C@H](CCCN)C(=O)N[C@@H](Cc1c[nH]c2ccccc12)C(=O)N[C@H](C(=O)N[C@@H](C)C(=O)NCC(=O)N[C@@H](CO)C(N)=O)[C@@H](C)O (stereo partly drawn) ({Hexanoyl(4ξ-Me)}-[dN][dY][dW][dOrn][Orn]G[dOrn]WTAGS-NH2) | > 32 µg/mL | > 32 µg/mL | – | > 32 µg/mL | > 32 µg/mL | > 32 µg/mL | 16 µg/mL (≈ 10.7 µM)
